The results in this text go back to ChEMBL document CHEMBL4428065, “Fulvestrant-3 Boronic Acid (ZB716): An Orally Bioavailable Selective Estrogen Receptor Downregulator (SERD)” (J Med Chem, 2016).

For series [1], the system named is T47D. In words: Antiproliferative activity against human T47D cells after 5 days by coulter counter analysis. Particulars: 120 h. Type of series: functional, cell-based. Summed up:
(§1)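 Cells plated at 50000/well in 5% FBS phenol red-free DMEM; treated with six concentrations from 10−10 to 10−5 M for 5 days, DMSO vehicle controls. Viable cells counted by Coulter counter; survival ratio = treated/vehicle viable cells (control 100%). IC50 derived from dose–response curves. Cultures at 37 °C, 5% CO2.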

The subject of series [2] is T47D. In words: Antiproliferative activity against human tamoxifen-resistant T47D cells over-expressing PKC-alpha after 5 days by coulter counter analysis. The series is classed as functional, cell-based. Particulars: 120 h. The method in brief:
as §1

For series [3], the target named is T1, Estrogen receptor (Homo sapiens) (UniProt P03372).
T1 sequence (whole entry): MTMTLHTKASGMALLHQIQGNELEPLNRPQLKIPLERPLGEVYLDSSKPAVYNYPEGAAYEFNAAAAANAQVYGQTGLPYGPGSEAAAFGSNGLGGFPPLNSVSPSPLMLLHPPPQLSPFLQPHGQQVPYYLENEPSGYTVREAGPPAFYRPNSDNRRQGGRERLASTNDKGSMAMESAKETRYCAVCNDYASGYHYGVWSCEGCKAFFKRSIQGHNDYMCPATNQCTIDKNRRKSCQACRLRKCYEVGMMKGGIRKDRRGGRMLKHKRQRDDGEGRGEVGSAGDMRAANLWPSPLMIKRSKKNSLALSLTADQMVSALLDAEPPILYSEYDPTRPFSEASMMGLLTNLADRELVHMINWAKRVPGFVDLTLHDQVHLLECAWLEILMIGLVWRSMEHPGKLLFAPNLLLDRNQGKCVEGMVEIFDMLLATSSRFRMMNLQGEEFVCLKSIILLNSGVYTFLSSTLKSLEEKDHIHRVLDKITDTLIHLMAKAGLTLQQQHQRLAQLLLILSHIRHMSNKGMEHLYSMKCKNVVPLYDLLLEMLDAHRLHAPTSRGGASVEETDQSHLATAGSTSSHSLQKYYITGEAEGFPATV
Nature of the series: (§2) Downregulation of ER-alpha expression in human tamoxifen-resistant T47D cells over-expressing PKC-alpha measured after 5 days by Western blot analysis. The series is classed as cell-based. Background: In western blotting, separated proteins are transferred to a membrane and probed.

Series [4] has as its target T2, Estrogen receptor (Homo sapiens, UniProt P03372).
T2 sequence (P03372 whole entry): T1 sequence (whole entry)
The description is as §2. The series is classed as cell-based.

The nature of series [5]: Cmax in C57BL/6 mouse at 8.3 mg/kg administered through oral gavage by HPLC-MS/MS analysis. The series is classed as ADME, organism-based. On the set-up: dose 8.3 mg/kg, route oral. The settings on record: in vivo. Summed up: (§3)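 Female C57BL/6 mice, n = 5, given a single 8.3 mg/kg oral gavage in PBS/ethanol. Orbital sinus blood was drawn into EDTA at 1, 3, 6, 24 and 48 h, with each group sampled once. Analysis by UPLC-MS/MS on a C18 column with a water/acetonitrile 0.05% formic acid gradient.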

Series [6] concerns the target T1, Estrogen receptor (Homo sapiens). In words: Antagonistic activity at estrogen receptor in human MCF7 cells assessed as suppression of WISP1 expression 10^-8 to 10^-7 M measured after 48 hrs by real-time PCR analysis. Type of series: cell-based. Summed up:
(§4)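 MCF-7 cells were seeded in DMEM with 5% FBS, then switched to phenol red-free DMEM with 5% charcoal-stripped FBS for 48 h. They were treated 48 h with vehicle, E2, or test compound + E2. Expression was measured by real-time PCR, with fold change calculated by 2^−ΔΔCt normalized to five reference genes (18S rRNA, HPRT1, RPL13A, GAPDH, ACTB).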

For series [7], the system named is MCF7. In words: Antiproliferative activity against human tamoxifen-resistant MCF7 cells after 5 days by coulter counter analysis. The series is classed as functional, cell-based. Particulars: MCF7, 120 h. The method in brief:
(§5)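 Cells were plated at 50000/well in 5% FBS phenol red-free DMEM. The tamoxifen-resistant line came from prolonged 4-hydroxytamoxifen exposure of MCF-7. Cells were treated 5 days at six concentrations from 10−10 to 10−5 M, with DMSO vehicle. Viable cells were counted by Coulter counter, survival expressed relative to vehicle, and IC50 taken from dose-response curves.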

Series [8] addresses T1, Estrogen receptor (Homo sapiens). Nature of the series: Antagonistic activity at estrogen receptor in human MCF7 cells assessed as suppression of PGR expression 10^-8 to 10^-7 M measured after 48 hrs by real-time PCR analysis. Type of series: cell-based. Summed up:
as §4
For orientation: Quantitative PCR measures a nucleic acid by following its amplification.

Series [9] shares this target. Nature of the series: Antagonistic activity at estrogen receptor in human MCF7 cells assessed as suppression of EGR3 expression at 10^-8 to 10^-7 M measured after 48 hrs by real-time PCR analysis. The series is classed as cell-based. The method in brief:
as §4

Series [10] has the same target. In words: Antagonistic activity at estrogen receptor in human MCF7 cells assessed as suppression of TFF1 expression 10^-8 to 10^-7 M measured after 48 hrs by real-time PCR analysis. The series is classed as cell-based. Summed up: as §4
The target of series [11] is T2, Estrogen receptor. In words: Displacement of fluoromone ligand from recombinant ER-alpha (unknown origin) by LanthaScreen TR-FRET assay. The method in brief:
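Competitive TR-FRET binding with recombinant ERα, in which test compound displaces a fluormone tracer. Six to ten concentrations spanning the IC50 were tested in quadruplicate, and IC50 was taken from the competition curves.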
(In general: Time-resolved FRET reads energy transfer from a long-lived donor to a nearby acceptor.)

For series [12], the target named is T1, Estrogen receptor (Homo sapiens). In words: (§6) Downregulation of ER-alpha expression in human T47D cells measured after 5 days by Western blot analysis. Type of series: cell-based.
In series [13] the target is T2, Estrogen receptor. Described as §6. The series is classed as cell-based.
The target of series [14] is T1, Estrogen receptor (Homo sapiens). Nature of the series: Antagonistic activity at estrogen receptor in human MCF7 cells assessed as suppression of PDZK1 expression 10^-8 to 10^-7 M measured after 48 hrs by real-time PCR analysis. Type of series: cell-based. The method in brief: as §4
Series [15] in a line: Half life in C57BL/6 mouse at 8.3 mg/kg administered through oral gavage by HPLC-MS/MS analysis. Type of series: ADME, organism-based. The settings on record: in vivo. The method in brief: as §3
For series [16], the system named is MCF7. In words: Antiproliferative activity against human MCF7 cells after 5 days by coulter counter analysis. Type of series: functional, cell-based. The settings on record: MCF7, 120 h. Summed up:
as §5

Series [17] can be described thus: AUC in C57BL/6 mouse at 8.3 mg/kg administered through oral gavage by HPLC-MS/MS analysis. Type of series: ADME, organism-based. Particulars: in vivo. Summed up: as §3
Series [18] deals with T1, Estrogen receptor (Homo sapiens). Nature of the series: Antiestrogenic activity at estrogen receptor in human T47D-KBluc cells assessed as inhibition of estradiol activity by luciferase reporter gene assay relative to estradiol control. The series is classed as cell-based. Summed up:
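T47D-kb-Luc cells stably carry an ERE-driven firefly luciferase. Antagonism was read as inhibition of the signal induced by 0.01 nM estradiol, testing 0.1, 1 and 10 nM. Luminescence was normalized to the estradiol control, run in quadruplicate in at least three separate experiments, and given as mean ± SD.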

Series [19] in a line: Half life in C57BL/6 mouse at 8.3 mg/kg, sc by HPLC-MS/MS analysis. The series is classed as ADME, organism-based. The settings on record: in vivo.
A short description of series [20]: Cmax in C57BL/6 mouse at 8.3 mg/kg, sc by HPLC-MS/MS analysis. The series is classed as ADME, organism-based. Also on record: dose 8.3 mg/kg, route subcutaneous. Particulars: in vivo.
A short description of series [21]: AUC in C57BL/6 mouse at 8.3 mg/kg, sc by HPLC-MS/MS analysis. The series is classed as ADME, organism-based. Particulars: in vivo.

Molecules are shown by their SMILES. The source made the active and inactive calls.

One may read the IC50 as the point on the concentration scale where inhibition reaches its midpoint. Broadly, the Cmax is the maximum level reached in the sampled fluid or tissue. The term AUC denotes the area under the concentration-time curve, a measure of exposure. The low end stands for low exposure, the high end for high exposure. In general, half-life refers to the time needed for the level to fall by half in the phase considered. Read a low half-life as fast loss.

Take `CC/C(=C(\c1ccc(O)cc1)c1ccc(OCCN(C)C)cc1)c1ccccc1` [AFIMOXIFENE]: the IC50 came to 24 nM in the series on T47D [1] and 540 nM with T47D [2].
With `C[C@]12CC[C@@H]3c4ccc(B(O)O)cc4C[C@@H](CCCCCCCCC[S+]([O-])CCCC(F)(F)C(F)(F)F)[C@H]3[C@@H]1CC[C@@H]2O` (stereo not given in full) [ZB-716], the inhibition result in [3], in series [12] and in series [18] was “Dose-dependent effect” each time. For the same molecule, the IC50 at Estrogen receptor [4] was 12.7 nM; in the series on MCF7 [7], 69 nM; in the series on T47D [1], 6.1 nM; on Estrogen receptor [11], 4.1 nM; on Estrogen receptor [13] it was 7.8 nM; in the series on MCF7 [16], 3.2 nM. The molecule also registered an IC50 in the series with T47D [2] of 37 nM. This molecule displayed a Cmax in [5] of 169.8 ng/mL. The inhibition entry in series [6], in series [8], in [9], in [10] and in series [14] was “Active” in each case. Moreover, in series [15], the t1/2 turned out to be 23.5 h. The AUC in series [17] is 2547.1 ng·h/mL.
Turning to `C[C@]12CC[C@@H]3c4ccc(O)cc4C[C@@H](CCCCCCCCC[S+]([O-])CCCC(F)(F)C(F)(F)F)[C@H]3[C@@H]1CC[C@@H]2O` (stereo not given in full) [FULVESTRANT], the inhibition entry in series [3], in [12] and in series [18] was “Dose-dependent effect” in each case. In addition, the 50% inhibitory concentration (IC50) turned out to be 44 nM in the series on MCF7 [7], 1.2 nM in the series on T47D [1], 1.5 nM with MCF7 [16] and 42 nM with T47D [2]. In addition, the half-life in series [19] is 14 h. This molecule yielded a Cmax in series [20] of 15.2 ng/mL. This molecule also showed an AUC in series [21] of 158 ng·h/mL.
